Data taken from paper PMC3062473 (ChemMedChem, 2010).

Tests used:
Microsomal stability = type: in vitro ADME, human; details: human, liver microsomes
Method in brief: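 Human microsomal stability, profiled by a contract lab alongside internal control compounds. Includes minus-NADPH and minus-compound control incubations.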

Caspase 8 = Caspase 8 (Homo sapiens, UniProt Q14790); details: read-out: Ki caspase 8; cited from earlier work
cathepsin B = details: cited from earlier work
[1] = Plasma protein binding, equilibrium dialysis in 100% plasma; type: in vitro ADME, human; details: human plasma, 100% plasma, equilibrium dialysis
caspase 1 [2] = molecular target: T1, caspase 1 (Homo sapiens, UniProt P29466); assay: Reaction Biology caspase panel; type: biochemical; details: read-out: Caspase 1 IC50; (Z-LEHD)2-R110 substrate; three separate experiments
T1 sequence (P29466 120-297 limits assumed): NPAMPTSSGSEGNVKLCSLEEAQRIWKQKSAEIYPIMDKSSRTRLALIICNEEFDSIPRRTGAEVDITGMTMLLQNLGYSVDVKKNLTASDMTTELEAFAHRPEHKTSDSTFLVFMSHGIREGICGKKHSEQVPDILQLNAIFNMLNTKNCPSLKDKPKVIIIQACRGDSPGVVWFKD
T1 sequence (P29466 317-404 limits assumed): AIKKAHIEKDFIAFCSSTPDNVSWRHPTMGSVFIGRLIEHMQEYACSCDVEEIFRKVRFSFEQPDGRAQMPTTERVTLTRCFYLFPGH

Caspase 10 = molecular target: T2, Caspase 10 (Homo sapiens, UniProt Q92851); assay: Reaction Biology caspase panel; type: biochemical; details: read-out: Caspase 10 IC50; (Z-LEHD)2-R110 substrate; three separate experiments
T2 sequence (Q92851 220-415 limits assumed): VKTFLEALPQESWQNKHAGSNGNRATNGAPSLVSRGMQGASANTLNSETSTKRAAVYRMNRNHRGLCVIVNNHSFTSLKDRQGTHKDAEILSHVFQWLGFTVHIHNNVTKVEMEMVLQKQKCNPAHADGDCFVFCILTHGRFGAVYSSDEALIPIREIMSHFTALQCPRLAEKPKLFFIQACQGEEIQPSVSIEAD
T2 sequence (Q92851 416-521 limits assumed): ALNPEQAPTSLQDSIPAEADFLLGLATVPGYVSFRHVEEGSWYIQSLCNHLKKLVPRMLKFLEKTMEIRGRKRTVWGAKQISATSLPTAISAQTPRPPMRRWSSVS

Caspase 9 [3] = molecular target: T3, Caspase 9 (Homo sapiens, UniProt P55211); details: read-out: Ki caspase 9; cited from earlier work
T3 sequence (P55211 1-315 limits assumed): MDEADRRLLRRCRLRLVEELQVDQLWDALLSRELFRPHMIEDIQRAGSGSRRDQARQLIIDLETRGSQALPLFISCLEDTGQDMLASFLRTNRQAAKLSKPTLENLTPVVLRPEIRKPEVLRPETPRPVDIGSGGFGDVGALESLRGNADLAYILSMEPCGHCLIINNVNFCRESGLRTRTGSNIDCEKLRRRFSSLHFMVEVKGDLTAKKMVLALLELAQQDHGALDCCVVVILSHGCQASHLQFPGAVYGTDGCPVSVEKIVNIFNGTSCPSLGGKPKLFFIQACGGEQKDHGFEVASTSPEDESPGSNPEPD
T3 sequence (P55211 331-416 limits assumed): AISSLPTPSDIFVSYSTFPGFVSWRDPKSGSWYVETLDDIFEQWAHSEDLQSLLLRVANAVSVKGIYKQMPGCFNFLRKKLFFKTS

Caspase 14 = molecular target: T4, Caspase 14 (Homo sapiens, UniProt P31944); assay: Reaction Biology caspase panel; type: biochemical; details: read-out: Caspase 14 IC50; (Z-LEHD)2-R110 substrate; three separate experiments
T4 sequence (P31944 6-146 limits assumed): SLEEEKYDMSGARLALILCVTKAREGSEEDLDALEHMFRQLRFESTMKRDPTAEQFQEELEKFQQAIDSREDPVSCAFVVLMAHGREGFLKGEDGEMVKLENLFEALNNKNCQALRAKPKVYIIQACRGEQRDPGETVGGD
T4 sequence (P31944 153-242 limits assumed): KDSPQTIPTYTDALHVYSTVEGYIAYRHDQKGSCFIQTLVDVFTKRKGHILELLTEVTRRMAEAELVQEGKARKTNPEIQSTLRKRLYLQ

caspase 1 [4] = molecular target: T1, caspase 1; details: read-out: Ki caspase 1; cited from earlier work
Caspase 5 = molecular target: T5, Caspase 5 (Homo sapiens, UniProt P51878); assay: Reaction Biology caspase panel; type: biochemical; details: read-out: Caspase 5 IC50; (Z-LEHD)2-R110 substrate; three separate experiments
T5 sequence (P51878 137-327 limits assumed): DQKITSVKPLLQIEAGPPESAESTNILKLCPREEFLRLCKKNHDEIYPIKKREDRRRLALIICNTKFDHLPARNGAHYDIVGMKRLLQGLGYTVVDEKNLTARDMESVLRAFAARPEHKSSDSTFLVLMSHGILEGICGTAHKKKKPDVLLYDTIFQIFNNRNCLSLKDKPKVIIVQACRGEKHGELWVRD
T5 sequence (P51878 347-434 limits assumed): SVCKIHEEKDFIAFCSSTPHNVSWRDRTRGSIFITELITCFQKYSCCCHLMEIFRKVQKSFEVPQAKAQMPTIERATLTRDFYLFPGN

[5] = Aqueous degradation study by LCMS over 96 hours; type: physicochemical; details: up to 96 hours
Caspase 9 [6] = molecular target: T3, Caspase 9; assay: Reaction Biology caspase panel; type: biochemical; details: read-out: Caspase 9 IC50; (Z-LEHD)2-R110 substrate; three separate experiments
trypsin = details: cited from earlier work
granzyme B = details: cited from earlier work
Caspase 7 [7] = molecular target: T6, Caspase 7 (Homo sapiens, UniProt P55210); assay: Reaction Biology caspase panel; type: biochemical; details: read-out: Caspase 7 IC50; (Z-DEVD)2-R110 substrate; three separate experiments
T6 sequence (P55210 24-198 limits assumed): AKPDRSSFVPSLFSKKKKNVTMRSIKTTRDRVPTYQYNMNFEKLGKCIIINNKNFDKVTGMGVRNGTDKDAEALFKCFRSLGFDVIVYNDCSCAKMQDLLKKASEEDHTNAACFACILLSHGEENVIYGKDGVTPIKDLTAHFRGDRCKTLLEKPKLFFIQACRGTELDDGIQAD
T6 sequence (P55210 207-303 limits assumed): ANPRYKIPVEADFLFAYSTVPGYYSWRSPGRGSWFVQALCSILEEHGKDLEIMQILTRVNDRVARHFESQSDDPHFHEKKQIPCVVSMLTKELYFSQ

Caspase 7 [8] = molecular target: T6, Caspase 7; details: cited from earlier work

Caspase 8, sequence (Q14790 217-374 limits assumed): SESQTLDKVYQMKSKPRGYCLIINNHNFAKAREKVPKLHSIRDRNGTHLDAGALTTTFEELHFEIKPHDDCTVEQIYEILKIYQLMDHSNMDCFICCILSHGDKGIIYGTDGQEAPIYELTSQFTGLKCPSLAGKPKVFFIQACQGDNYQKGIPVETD
Caspase 8, sequence (Q14790 385-479 limits assumed): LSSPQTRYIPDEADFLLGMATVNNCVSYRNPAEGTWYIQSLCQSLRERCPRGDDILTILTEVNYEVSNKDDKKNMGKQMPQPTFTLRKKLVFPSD

CC(C)(C)[C@H](NC(=O)c1ccc(N)c(Cl)c1)C(=O)N1CCC[C@H]1C(=O)N[C@H](C=O)CC(=O)O [Compound 2b, reference compound]
Microsomal Stability CLint (Microsomal stability): 6.72 μL/min/mg protein | Microsomal Stability t1/2 (Microsomal stability): 206 min | Ki (Caspase 8): 100 nM | activity against cathepsin B (cathepsin B): little activity | Protein Binding fraction unbound [1]: 0.420 | IC50 (caspase 1 [2]): 0.204 nM | IC50 (Caspase 10): 66.5 nM | Ki (Caspase 9 [3]): 1030 nM | IC50 (Caspase 14): 58.5 nM | Ki (caspase 1 [4]): < 1 nM | IC50 (Caspase 5): 10.6 nM | aqueous stability (in words) ([5]; acidic (pH 2)): very stable | aqueous stability (in words) ([5]; basic (pH 8)): moderate | aqueous stability (in words) ([5]; neutral (pH 7)): very stable | IC50 (Caspase 9 [6]): 5.07 nM | activity against trypsin (trypsin): little activity | activity against granzyme B (granzyme B): little activity | IC50 (Caspase 7 [7]): > 10 µM | activity against caspase 7 (Caspase 7 [8]): little activity
